The results in this text go back to ChEMBL document CHEMBL2401717, “Synthesis and bioactive evaluation of novel hybrids of metronidazole and berberine as new type of antimicrobial agents and their transportation behavior by human serum albumin” (Bioorg Med Chem, 2013).

The term MIC denotes the lowest concentration found to suppress growth. The term logP denotes the decadic logarithm of the partition coefficient of the neutral form, usually between octanol and water. Read a low logP as a more hydrophilic compound. One may read the solubility as the dissolved amount per volume that the medium holds. A high value points to much dissolved substance.

Data set [1] concerns the target T1, Albumin (Homo sapiens, UniProt P02768). The data set is described as follows: Binding affinity to human serum albumin assessed as decrease in fluorescence quenching at 286K by UV-Vis spectroscopy. In kind it is ADME. Conditions: isolated protein; call rule not given here. The essentials:
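Fluorescence of HSA fixed at 1.0 × 10^-5 mol L^-1, titrated with compound in 0.2 × 10^-5 mol L^-1 steps. Excitation 295 nm, emission scanned 300–450 nm, slits 2.5 nm, 1.0 cm quartz cells. Spectra recorded at several temperatures (286, 295, 298, 304, 310 K are cited in places). Data fitted by Stern–Volmer, modified Stern–Volmer and Scatchard equations to give binding constants and site number.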

In another data set the test system is Micrococcus luteus. The data set is described as follows: Antibacterial activity against Micrococcus luteus ATCC 4698 after 24 hrs by twofold broth dilution method. In kind it is functional. Conditions: ATCC 4698, 24 h. In a few lines:
(§1)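 MIC by NCCLS-recommended twofold broth microdilution, run in triplicate. Strains: B. subtilis ATCC6633, E. coli DH52, M. luteus ATCC4698, P. vulgaris ATCC6896, S. dysenteriae, S. aureus ATCC25923, MRSA N315, C. albicans ATCC76615, C. mycoderma. References were chloromycin, norfloxacin and berberine for bacteria, and fluconazole for fungi.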
For orientation: In broth dilution the organism is exposed to a series of concentrations in liquid medium.

Another data set has as its system Proteus vulgaris. The data set is described as follows: Antibacterial activity against Proteus vulgaris after 24 hrs by twofold broth dilution method. The class given is functional. The essentials: as §1
The test system of data set [2] is Pseudomonas aeruginosa. The data set is described as follows: Ratio of clinafloxacin MIC to compound MIC for Pseudomonas aeruginosa. The class given is functional.
Data set [3] relates to Pseudomonas aeruginosa. The data set is described as follows: Antibacterial activity against Pseudomonas aeruginosa after 24 hrs by twofold broth dilution method. The class given is functional. In a few lines:
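Twofold broth dilution in 96-well microplates following NCCLS guidance; MIC read as the endpoint; tests run in triplicate.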

Another data set deals with Shigella dysenteriae. The data set is described as follows: Antibacterial activity against Shigella dysenteriae after 24 hrs by twofold broth dilution method. In kind it is functional. The essentials: as §1
A further data set relates to Candida albicans. The data set is described as follows: Antifungal activity against Candida albicans after 24 hrs by twofold broth dilution method. In kind it is functional. In a few lines: as §1
In data set [4] the test system is Candida. The data set is described as follows: Ratio of fluconazole MIC to compound MIC for Candida mycoderma. The class given is functional. In a few lines:
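MICs for the compound and for fluconazole against Candida mycoderma were measured in parallel by twofold broth microdilution in 96-well plates, following NCCLS guidance, in triplicate. The ratio was then taken from the two MICs.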

Data set [5] concerns Bacillus subtilis. The data set is described as follows: Antibacterial activity against Bacillus subtilis after 24 hrs by twofold broth dilution method. The class given is functional. The essentials:
as §1

Data set [6] deals with Staphylococcus aureus. The data set is described as follows: Antibacterial activity against methicillin-resistant Staphylococcus aureus N315 after 24 hrs by twofold broth dilution method. The class given is functional. The settings on record: N315, 24 h. The essentials:
as §1

A short description of data set [7]: Stability of the compound at pH 6.5 to 8.5 after 30 mins by UV spectrophotometry. In kind it is physicochemical. The settings on record: buffer, pH 6.5, 0.5 h. The essentials: (§2)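 Stability followed by UV spectrometry across pH 6.5–8.5 and temperatures 30–80 °C.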
Data set [8] in a line: Octanol-water partition coefficient, log P of the compound after 24 hrs by UV-Vis spectrophotometry. In kind it is physicochemical.
A short description of data set [9]: Solubility of the compound in phosphate buffer at pH 7.5 after 20 hrs by UV spectrophotometry. The class given is physicochemical. The essentials:
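Phosphate buffer pH 7.5 added to solid; suspension sonicated 10 min, then shaken at room temperature for 20 h and centrifuged. Supernatant concentration read by UV absorbance against a regression calibration curve (278 and 340 nm).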

The target in data set [10] is T1, Albumin. The data set is described as follows: Binding affinity to human serum albumin by UV-Vis spectrophotometry. The class given is ADME. The settings on record: isolated protein. In a few lines: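 HSA UV–vis absorption spectrum compared with the difference spectrum of HSA–compound complex minus compound at equal concentration; recorded at room temperature in 1.0 cm quartz cells.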

The subject of data set [11] is Escherichia coli. The data set is described as follows: Antibacterial activity against Escherichia coli DH52 after 24 hrs by twofold broth dilution method. In kind it is functional. The settings on record: DH52, 24 h. The essentials:
as §1

The test system of data set [12] is Candida. The data set is described as follows: Antifungal activity against Candida mycoderma after 24 hrs by twofold broth dilution method. The class given is functional. The essentials: as §1
Data set [13] has as its system Staphylococcus aureus. The data set is described as follows: Antibacterial activity against Staphylococcus aureus ATCC 25923 after 24 hrs by twofold broth dilution method. The class given is functional. The settings on record: ATCC 25923, 24 h. The essentials: as §1
Data set [14] can be described thus: Stability of the compound at 30 to 80 degC after 30 mins by UV spectrophotometry. The class given is physicochemical. Conditions: 0.5 h. In a few lines: as §2
The test system of data set [15] is Staphylococcus aureus. The data set is described as follows: Ratio of chloromycin MIC to compound MIC for Staphylococcus aureus ATCC 25923. The class given is functional.
The test system of data set [16] is Staphylococcus aureus. The data set is described as follows: Ratio of berberin MIC to compound MIC for Staphylococcus aureus ATCC 25923. In kind it is functional.
Data set [17] deals with Escherichia coli. The data set is described as follows: Ratio of chloromycin MIC to compound MIC for Escherichia coli DH52. In kind it is functional.
For data set [18], the system named is Bacillus subtilis. The data set is described as follows: Ratio of chloromycin MIC to compound MIC for Bacillus subtilis. In kind it is functional.

T1 sequence (P02768 whole entry): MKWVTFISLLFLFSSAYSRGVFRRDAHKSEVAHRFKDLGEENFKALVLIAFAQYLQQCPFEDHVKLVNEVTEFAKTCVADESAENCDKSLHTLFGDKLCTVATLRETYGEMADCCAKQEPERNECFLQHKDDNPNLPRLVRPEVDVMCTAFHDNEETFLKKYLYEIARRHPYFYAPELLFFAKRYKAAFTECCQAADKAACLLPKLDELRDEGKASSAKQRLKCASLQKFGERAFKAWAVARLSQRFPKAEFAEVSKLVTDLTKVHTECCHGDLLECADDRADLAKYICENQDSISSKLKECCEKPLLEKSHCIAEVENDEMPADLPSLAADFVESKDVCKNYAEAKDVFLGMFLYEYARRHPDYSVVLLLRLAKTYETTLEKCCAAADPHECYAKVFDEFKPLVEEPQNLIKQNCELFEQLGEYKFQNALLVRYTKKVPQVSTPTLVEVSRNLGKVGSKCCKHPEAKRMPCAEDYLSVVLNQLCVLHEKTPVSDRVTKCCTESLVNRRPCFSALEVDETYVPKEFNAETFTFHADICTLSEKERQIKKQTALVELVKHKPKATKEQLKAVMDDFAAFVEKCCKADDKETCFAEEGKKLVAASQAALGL

As to `COc1ccc2cc3[n+](cc2c1OCCN(CCn1cncc1[N+](=O)[O-])Cc1ccc(F)cc1F)CCc1cc2c(cc1-3)OCO2.[Cl-]`, the result at Albumin [1] and at Albumin [10] was Active. In addition, the MIC in the data set on Micrococcus luteus was 8 µg/mL; against Proteus vulgaris, 4 µg/mL; against Pseudomonas aeruginosa [3], 8 µg/mL; with Shigella dysenteriae it was 4 µg/mL; against Candida albicans, 8 µg/mL; in the data set with Bacillus subtilis [5], 32 µg/mL. The MIC against Staphylococcus aureus [6] came to 16 µg/mL; against Escherichia coli [11] it was 8 µg/mL; with Candida [12], 1 µg/mL; against Staphylococcus aureus [13], 8 µg/mL. For the same molecule, the Ratio in the data set on Pseudomonas aeruginosa [2] came out at 2; in the data set with Candida [4] it was 4. Besides, the Stability entry in data set [7] and in data set [14] was “Stable” throughout. This molecule also yielded a logP at 24 h in data set [8] of 0.52. The molecule also showed a solubility at 20 h in [9] of 98.1 µg/mL.

In the case of `COc1ccc2cc3[n+](cc2c1OCCN(CCn1cncc1[N+](=O)[O-])Cc1ccccc1Cl)CCc1cc2c(cc1-3)OCO2.[Cl-]`, the Ratio amounted to 8 in the data set on Staphylococcus aureus [15], 8 with Staphylococcus aureus [16], 4 in the data set with Escherichia coli [17] and 4 in the data set with Bacillus subtilis [18]. The MIC with Micrococcus luteus was determined as 32 µg/mL; with Proteus vulgaris, 16 µg/mL; with Pseudomonas aeruginosa [3], 8 µg/mL; with Shigella dysenteriae, 8 µg/mL; against Candida albicans, 4 µg/mL; in the data set with Bacillus subtilis [5], 4 µg/mL. The MIC with Staphylococcus aureus [6] came to 8 µg/mL; against Escherichia coli [11] it was 4 µg/mL; in the data set on Candida [12] it was 32 µg/mL; in the data set with Staphylococcus aureus [13], 2 µg/mL. In addition, the Stability result in [7] and in [14] was “Stable” throughout. In addition, in [8], the logP at 24 h was found to be 0.56. The concentration in solution in data set [9] (solubility at 20 h) was 86.4 µg/mL.
